In ChEMBL document CHEMBL5303300, “EUbOPEN Chemogenomics Library - Multiplex” (2023):
“And” between values parts separate entries of the source, which are not always exact repeats. Identical values can stand only once.

How the values were obtained:
HEK-293T = assay: Multiplex assay against HEK293T; assay type: toxicity, cell-based; settings: human, number of replicates 2
Summary of the method: (§1)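 Live cells were stained at seeding with Hoechst33342, BioTracker Green Microtubule Cytoskeleton Dye, MitoTracker Red and Annexin V Alexa Fluor 680. Following compound addition, they were imaged on a CQ1 microscope at 37°C and 5% CO2 and gated by CellPathfinder machine learning into Hoechst high-intensity objects or normal cells, with normal cells split into healthy, pyknosed or fragmented nuclei and pyknosed cells into mitotic or apoptotic. Tubulin, mitochondrial-mass and membrane-permeability phenotypes are per cents of healthy-nucleus cells.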

U2OS = assay: Multiplex assay against U2OS; assay type: toxicity, cell-based; settings: human, number of replicates 2; summary of the method: as §1
[1] = 24 h, 1 µM, compound concentration 1 uM
[2] = 24 h, 10 µM, compound concentration 10 uM
[3] = 48 h, 1 µM, compound concentration 1 uM
[4] = 48 h, 10 µM, compound concentration 10 uM
[5] = 12 h, 1 µM, compound concentration 1 uM
[6] = 12 h, 10 µM, compound concentration 10 uM

Compound: CN1CCN(c2ccc(-n3cc(-c4ccncc4OCC4CCNCC4)cn3)cc2)CC1
- Population Mitochondria Different-Phenotype (%) (HEK-293T; [1]): 2% and 6%
- Population Mitotic Cells (%) (HEK-293T; [1]): 70% and 50%
- Population Normal (%) (HEK-293T; [1]): 91% and 92%
- Population Pyknosed Nuclei (%) (HEK-293T; [1]): 8% and 9%
- Population Tubulin-Different-Phenotype (%) (HEK-293T; [1]): 18% and 21%
- Total Cell Count (HEK-293T; [1]): 857 and 751
- Population Apoptotic (%) (HEK-293T; [2]): 66% and 54%
- Population Fragmented Nuclei (%) (HEK-293T; [2]): 4% and 3%
- Population Healthy Nuclei (%) (HEK-293T; [2]): 93% and 94%
- Population Hoechst High Intensity Objects (%) (HEK-293T; [2]): 7% and 6%
- Population Membrane Permeable-Phenotype (%) (HEK-293T; [2]): 6% and 8%
- Population Mitochondria Different-Phenotype (%) (HEK-293T; [2]): 20% and 11%
- Population Mitotic Cells (%) (HEK-293T; [2]): 33% and 45%
- Population Normal (%) (HEK-293T; [2]): 92% and 93%
- Population Pyknosed Nuclei (%) (HEK-293T; [2]): 1%
- Population Tubulin-Different-Phenotype (%) (HEK-293T; [2]): 75% and 80%
- Total Cell Count (HEK-293T; [2]): 463 and 591
- Population Apoptotic (%) (HEK-293T; [3]): 11% and 20%
- Population Fragmented Nuclei (%) (HEK-293T; [3]): 16% and 11%
- Population Healthy Nuclei (%) (HEK-293T; [3]): 79% and 85%
- Population Hoechst High Intensity Objects (%) (HEK-293T; [3]): 10% and 9%
- Population Membrane Permeable-Phenotype (%) (HEK-293T; [3]): 3%
- Population Mitochondria Different-Phenotype (%) (HEK-293T; [3]): 0% and 2%
- Population Mitotic Cells (%) (HEK-293T; [3]): 88% and 80%
- Population Normal (%) (HEK-293T; [3]): 89% and 90%
- Population Pyknosed Nuclei (%) (HEK-293T; [3]): 4% and 3%
- Population Tubulin-Different-Phenotype (%) (HEK-293T; [3]): 7% and 11%
- Total Cell Count (HEK-293T; [3]): 1935 and 1522
- Population Apoptotic (%) (HEK-293T; [4]): 81% and 57%
- Population Fragmented Nuclei (%) (HEK-293T; [4]): 11% and 10%
- Population Healthy Nuclei (%) (HEK-293T; [4]): 86% and 85%
- Population Hoechst High Intensity Objects (%) (HEK-293T; [4]): 9%
- Population Membrane Permeable-Phenotype (%) (HEK-293T; [4]): 4%
- Population Mitochondria Different-Phenotype (%) (HEK-293T; [4]): 6% and 10%
- Population Mitotic Cells (%) (HEK-293T; [4]): 18% and 42%
- Population Normal (%) (HEK-293T; [4]): 90%
- Population Pyknosed Nuclei (%) (HEK-293T; [4]): 1% and 3%
- Population Tubulin-Different-Phenotype (%) (HEK-293T; [4]): 56% and 45%
- Total Cell Count (HEK-293T; [4]): 617 and 528
- Population Apoptotic (%) (U2OS; [5]): 100% and 71%
- Population Healthy Nuclei (%) (U2OS; [5]): 63% and 82%
- Population Hoechst High Intensity Objects (%) (U2OS; [5]): 0%
- Population Membrane Permeable-Phenotype (%) (U2OS; [5]): 6% and 1%
- Population Mitochondria Different-Phenotype (%) (U2OS; [5]): 3% and 2%
- Population Normal (%) (U2OS; [5]): 100%
- Population Pyknosed Nuclei (%) (U2OS; [5]): 2% and 10%
- Population Tubulin-Different-Phenotype (%) (U2OS; [5]): 75% and 77%
- Population Apoptotic (%) (U2OS; [6]): 80%
- Population Healthy Nuclei (%) (U2OS; [6]): 48% and 67%
- Population Hoechst High Intensity Objects (%) (U2OS; [6]): 1% and 0%
- Population Membrane Permeable-Phenotype (%) (U2OS; [6]): 0% and 5%
- Population Mitochondria Different-Phenotype (%) (U2OS; [6]): 7% and 16%
- Population Mitotic Cells (%) (U2OS; [6]): 20% and 19%
- Population Normal (%) (U2OS; [6]): 98% and 99%
- Population Pyknosed Nuclei (%) (U2OS; [6]): 17% and 22%
- Population Tubulin-Different-Phenotype (%) (U2OS; [6]): 21% and 36%
- Population Apoptotic (%) (U2OS; [1]): 100% and 78%
- Population Healthy Nuclei (%) (U2OS; [1]): 69% and 84%
- Population Hoechst High Intensity Objects (%) (U2OS; [1]): 0%
- Population Membrane Permeable-Phenotype (%) (U2OS; [1]): 4% and 1%
- Population Mitochondria Different-Phenotype (%) (U2OS; [1]): 2% and 1%
- Population Mitotic Cells (%) (U2OS; [1]): 0% and 21%
- Population Normal (%) (U2OS; [1]): 100%
- Population Pyknosed Nuclei (%) (U2OS; [1]): 3% and 11%
- Population Tubulin-Different-Phenotype (%) (U2OS; [1]): 72% and 85%
- Population Apoptotic (%) (U2OS; [2]): 76% and 88%
- Population Fragmented Nuclei (%) (U2OS; [2]): 34% and 12%
- Population Healthy Nuclei (%) (U2OS; [2]): 25% and 32%
- Population Hoechst High Intensity Objects (%) (U2OS; [2]): 1% and 0%
- Population Membrane Permeable-Phenotype (%) (U2OS; [2]): 6% and 8%
- Population Mitochondria Different-Phenotype (%) (U2OS; [2]): 18% and 26%
- Population Mitotic Cells (%) (U2OS; [2]): 24% and 11%
- Population Normal (%) (U2OS; [2]): 98% and 100%
- Population Pyknosed Nuclei (%) (U2OS; [2]): 39% and 55%
- Population Tubulin-Different-Phenotype (%) (U2OS; [2]): 31% and 48%
- Population Apoptotic (%) (U2OS; [3]): 54% and 86%
- Population Healthy Nuclei (%) (U2OS; [3]): 51% and 86%
- Population Hoechst High Intensity Objects (%) (U2OS; [3]): 0%
- Population Membrane Permeable-Phenotype (%) (U2OS; [3]): 5% and 0%
- Population Mitochondria Different-Phenotype (%) (U2OS; [3]): 1%
- Population Normal (%) (U2OS; [3]): 100%
- Population Pyknosed Nuclei (%) (U2OS; [3]): 10% and 9%
- Population Tubulin-Different-Phenotype (%) (U2OS; [3]): 78% and 88%
- Population Apoptotic (%) (U2OS; [4]): 90%
- Population Healthy Nuclei (%) (U2OS; [4]): 13% and 21%
- Population Hoechst High Intensity Objects (%) (U2OS; [4]): 0% and 1%
- Population Membrane Permeable-Phenotype (%) (U2OS; [4]): 55% and 60%
- Population Mitochondria Different-Phenotype (%) (U2OS; [4]): 55% and 60%
- Population Mitotic Cells (%) (U2OS; [4]): 9%
- Population Normal (%) (U2OS; [4]): 100% and 98%
- Population Pyknosed Nuclei (%) (U2OS; [4]): 44% and 69%
- Population Tubulin-Different-Phenotype (%) (U2OS; [4]): 88% and 65%
- Total Cell Count (U2OS; [4]): 69 and 181
